The nature of data set [1]: folding enthalpy; higher = less favourable; fluorescence melt of hairpins on a sequencing array, two-state fit. To be noted: sodium 0.088 M. Put shortly:
(§1)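 Folding enthalpy and melting temperature come from bootstrapped two-state fits to Cy3 fluorescence of library hairpins carrying annealed Cy3 and quencher oligos on a sequenced MiSeq flow cell. Imaging was done in 50 mM Na-HEPES pH 8.0, 25 mM NaCl, stepping by 2.5 °C up to 60 °C, and signals were normalised to pre-quench Cy3 and to control constructs. Results of four replicates were combined by inverse variance, and fitted temperatures were raised by 9.35 °C to match UV melts.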

A short description of data set [2]: melting temperature; fluorescence melt of hairpins on a sequencing array, two-state fit, raised by 9.35 °C to match UV melts. To be noted: sodium 0.088 M. Put shortly:
as §1

Consider 55 sequences from the array DNA melting data of Ke et al. (doi:10.1101/2024.01.08.574731).

For GGAGGGAAACCTCC (((((....))))), the folding enthalpy in data set [1] was -26.3 kcal/mol. For the same sequence, the Tm in data set [2] stood at 54.7 °C.

Consider GGGACACGAAAGTGCCCC (((.(((....))).))), for which, in data set [1], the folding enthalpy is -37.8 kcal/mol. Moreover, the Tm in data set [2] was determined as 63.1 °C.

With GCCGTTCGAAAGAATGGC (((.(((....))).))), in data set [1], the folding enthalpy was -40.1 kcal/mol. For the same sequence, the Tm in data set [2] worked out at 62.6 °C.

GACCCCGAAAGGGTTGTC ((((((....)))..))): the folding enthalpy in data set [1] is -14.4 kcal/mol. The Tm in data set [2] was determined as 43.4 °C.

For GATCTGCACCCAGATC ((((((....)))))), the folding enthalpy in data set [1] was -33.4 kcal/mol. In addition, in data set [2], the Tm was determined as 47.8 °C.

Consider GGTCTCCCGAAAGGGACC (((..(((....)))))), for which the folding enthalpy in data set [1] was -12.4 kcal/mol. Besides, in data set [2], the Tm is 41.2 °C.

For GCTTATCGAAAGATGAGC (((.(((....))).))), the folding enthalpy in data set [1] was -54.6 kcal/mol. Also, the Tm in data set [2] is 50.6 °C.

Consider GATCGCGAAAGCGGTATC ((((((....)))..))), for which, in data set [1], the folding enthalpy was -10.9 kcal/mol. The Tm in data set [2] was found to be 39 °C.

CGGACGGAAACGTTCCG ((((((....))).))): the folding enthalpy in data set [1] is -27.5 kcal/mol. Besides, the Tm in data set [2] amounted to 51.2 °C.

As to GGAGTCGAAAGACGGTCC ((((((....)))..))), in data set [1], the folding enthalpy was -14.1 kcal/mol. Moreover, the Tm in data set [2] is 39.2 °C.

Turning to GCGTTACGAAAGTAGCGC (((.(((....))).))), the folding enthalpy in data set [1] is -39.7 kcal/mol. Further, the Tm in data set [2] came to 64.4 °C.

ACCTGGAAACAGGT (((((....))))): the folding enthalpy in data set [1] is -18.8 kcal/mol. Also, the Tm in data set [2] stood at 51.1 °C.

Consider GCGTTCGAAAGAATCCGC ((((((....)))..))), for which the folding enthalpy in data set [1] was -22 kcal/mol. The Tm in data set [2] worked out at 35.3 °C.

As to GTTCCCGAAAGGGTCAAC ((((((....)))..))), in data set [1], the folding enthalpy was -9.41 kcal/mol. In addition, the Tm in data set [2] stood at 26.9 °C.

On to GCTCCCCGAAAGGGAAGC (((.(((....))).))), for which, in data set [1], the folding enthalpy was -34 kcal/mol. For the same sequence, the Tm in data set [2] stood at 56.5 °C.

Consider GCATTGCGAAAGCAGGGC ((..(((....)))..)), for which, in data set [1], the folding enthalpy is -20.7 kcal/mol. Also, the Tm in data set [2] was 51 °C.

For GGACAGTCGAAAGACTCC (((..(((....)))))), the folding enthalpy in data set [1] is -12.8 kcal/mol. Further, the Tm in data set [2] is 31 °C.

On to GTTTAACGAAAGTTCAAC (((.(((....))).))), for which the folding enthalpy in data set [1] was -20.9 kcal/mol. Besides, the Tm in data set [2] was 36 °C.

As for GCTTCCGAAAGGATCAGC ((((((....)))..))), the folding enthalpy in data set [1] was -21.7 kcal/mol. Moreover, the Tm in data set [2] amounted to 34 °C.

Regarding GGCAACGAAAGTTGAGCC ((((((....)))..))), in data set [1], the folding enthalpy was -15.3 kcal/mol. In addition, the Tm in data set [2] is 45.4 °C.

Regarding GCCCGAGGAAACTCGAGC ((.((((....)))).)), the folding enthalpy in data set [1] is -31 kcal/mol. Also, in data set [2], the Tm was determined as 48.4 °C.

Take GAGGTACCGAAAGGTCTC (((..(((....)))))): the folding enthalpy in data set [1] is -17.5 kcal/mol. The Tm in data set [2] was determined as 31.4 °C.

Consider GATCCTGGACAGGATC ((((((....)))))), for which the folding enthalpy in data set [1] was -36.4 kcal/mol. Moreover, the Tm in data set [2] was 57.5 °C.

As for GATCACCAACGTGATC ((((((....)))))), the folding enthalpy in data set [1] is -41.6 kcal/mol. Moreover, the Tm in data set [2] was found to be 53.8 °C.

As to CGCTTCCGGAAACGGGCG (((..(((....)))))), the folding enthalpy in data set [1] is -23.4 kcal/mol. The Tm in data set [2] turned out to be 40 °C.

Consider GGTGTCGGAAACGGCATC (.((.((....)).)).), for which the folding enthalpy in data set [1] is -26.1 kcal/mol. For the same sequence, the Tm in data set [2] amounted to 44.4 °C.

With GCATACGAAAGTAGATGC ((((((....)))..))), the folding enthalpy in data set [1] is -27.1 kcal/mol. For the same sequence, the Tm in data set [2] is 41.1 °C.

For GGAACCGAAAGGTTTTCC ((((((....)))..))), the folding enthalpy in data set [1] was -12.6 kcal/mol. In addition, the Tm in data set [2] was determined as 35.6 °C.

For GCTGCGGGAAACTGCAGC (((((.(....).))))), the folding enthalpy in data set [1] is -40.6 kcal/mol. For the same sequence, the Tm in data set [2] was 64.5 °C.

In the case of GTACGCGAAAGCGGGTAC ((((((....)))..))), the folding enthalpy in data set [1] is -10.6 kcal/mol. In addition, the Tm in data set [2] was found to be 38.7 °C.

For TTGACGAAAGTCAA (((((....))))), the folding enthalpy in data set [1] was -21.4 kcal/mol. Besides, the Tm in data set [2] was found to be 54.1 °C.

Take GCCCTGCGAAAGCGAGGC (((..((....))..))): in data set [1], the folding enthalpy was -11.5 kcal/mol. The Tm in data set [2] is 54.2 °C.

As for GACTACGGAAACGCAGTC ((((.((....)).)))), the folding enthalpy in data set [1] was -28.3 kcal/mol. The Tm in data set [2] amounted to 42.1 °C.

Consider GATCCTCGTAGGATC ((((((...)))))), for which the folding enthalpy in data set [1] was -34.2 kcal/mol. Besides, in data set [2], the Tm was determined as 54.5 °C.

Turning to GATCGTGGCAACGATC ((((((....)))))), the folding enthalpy in data set [1] is -32.8 kcal/mol. For the same sequence, the Tm in data set [2] turned out to be 67.6 °C.

As for GATCCGGTGCGGATC ((((((...)))))), the folding enthalpy in data set [1] was -45.2 kcal/mol. In addition, the Tm in data set [2] came to 57.5 °C.

For GAAATCCGAAAGGAGTTC (((.(((....))).))), the folding enthalpy in data set [1] is -31.9 kcal/mol. For the same sequence, in data set [2], the Tm was 49.4 °C.

For GATCTGAACTCAGATC ((((((....)))))), the folding enthalpy in data set [1] is -38.6 kcal/mol. Further, the Tm in data set [2] was 48 °C.

For the sequence GTCAACCGAAAGGTGAC (((.(((....)))))), the folding enthalpy in data set [1] was -24.4 kcal/mol. Moreover, the Tm in data set [2] was 55.7 °C.

For GTCAGTCGAAAGACAGAC (((.(((....))).))), in data set [1], the folding enthalpy is -39.4 kcal/mol. Besides, the Tm in data set [2] was 51 °C.

As to GACGCCCGAAAGGGTGTC (((.(((....))).))), the folding enthalpy in data set [1] is -35.5 kcal/mol. Further, the Tm in data set [2] came to 69.3 °C.

GATCCACTGTGGATC ((((((...)))))): the folding enthalpy in data set [1] is -39.4 kcal/mol. For the same sequence, the Tm in data set [2] was determined as 51.6 °C.

On to GATCATATGGATGATC ((((((....)))))), for which the folding enthalpy in data set [1] is -28.1 kcal/mol. For the same sequence, the Tm in data set [2] was found to be 46.1 °C.

Take GGTCACGAAAGTGGACC ((((((....))).))): the folding enthalpy in data set [1] was -29 kcal/mol. In data set [2], the Tm amounted to 55.3 °C.

For GATCATTTTTATGATC ((((((....)))))), the folding enthalpy in data set [1] was -40 kcal/mol. In addition, the Tm in data set [2] came out at 49.1 °C.

With GATCTTTTCCAAGATC ((((((....)))))), in data set [1], the folding enthalpy is -36.2 kcal/mol. For the same sequence, the Tm in data set [2] turned out to be 42.9 °C.

As to GATCTTACGGAAGATC ((((((....)))))), the folding enthalpy in data set [1] was -29.2 kcal/mol. In addition, in data set [2], the Tm worked out at 44.1 °C.

Turning to GATCGTGCCTACGATC ((((((....)))))), the folding enthalpy in data set [1] was -34.3 kcal/mol. Moreover, the Tm in data set [2] stood at 57.4 °C.

Take GTAACCGAAAGGTTTAC ((((((....))).))): in data set [1], the folding enthalpy is -14.2 kcal/mol. In data set [2], the Tm was 43 °C.

In the case of GACAGGGGAAACCTTGTC ((((.((....)).)))), in data set [1], the folding enthalpy was -32.4 kcal/mol. Moreover, the Tm in data set [2] was 45.2 °C.

Take GTCTCCTCGAAAGAGGAC (((..(((....)))))): the folding enthalpy in data set [1] was -9.88 kcal/mol. Also, the Tm in data set [2] amounted to 32 °C.

Consider GATCTCGTAGGAGATC ((((((....)))))), for which the folding enthalpy in data set [1] was -33.9 kcal/mol. Also, the Tm in data set [2] came to 56.6 °C.

Take GCAAAGCGAAAGCTGAGC ((..(((....)))..)): in data set [1], the folding enthalpy is -18.5 kcal/mol. Besides, the Tm in data set [2] was found to be 55.9 °C.

On to GCTCTTCGAAAGAAAAGC (((.(((....))).))), for which the folding enthalpy in data set [1] was -31.4 kcal/mol. In addition, in data set [2], the Tm came to 34.6 °C.

For the sequence GCCGAAGGAAACTTTGGC (((.(((....))).))), the folding enthalpy in data set [1] is -39.5 kcal/mol. For the same sequence, the Tm in data set [2] came out at 51 °C.
